Holding throughout (type): functional, cell-based
Experiment [1] has as its system Caco-2. Description: Cytotoxicity against human Caco-2 cells after 48 hrs by MTT assay. The following applies: Caco-2, 48 h. The method, boiled down:
(§1)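 Cells seeded at 8000–10,000 viable cells/well and left 48 h to attach, then exposed to a range of compound concentrations for a further 48–96 h, depending on the cell line's cycle. After a PBS wash, MTT was added and the formazan was dissolved in DMSO. Absorbance was read at 550 nm against 690 nm reference. IC50 was obtained by linear regression from two independent experiments in triplicate (mean ± SD). Methotrexate served as reference.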
(Formazan colour is commonly taken as a measure of viable cells.)

For experiment [2], the system named is HT-29. The experiment in a line: Cytotoxicity against human HT-29 cells after 48 hrs by MTT assay. Conditions: HT-29, 48 h. The method, boiled down: as §1
Experiment [3] relates to T47D. Description: Cytotoxicity against human T47D cells after 48 hrs by MTT assay. The method, boiled down: as §1

The values that follow come from ChEMBL document CHEMBL1275323, “Synthesis and biological evaluation of 2-phenylthiazole-4-carboxamide derivatives as anticancer agents” (Eur J Med Chem, 2010).

Structures are written as SMILES. Converted amounts (≈) assume the structure as drawn.

By IC50 is commonly meant the concentration needed to halve the response being measured. Low values mean greater potency, high ones weaker potency.

For the compound `O=C(Cc1ccccc1Cl)NCc1ccc(-c2nc(C(=O)N3CCCCC3)cs2)cc1`, the figures for the IC50 in experiment [1], in experiment [2] and in experiment [3] were 12.8 µg/mL (≈ 28.1 µM), 26.8 µg/mL (≈ 59 µM) and 24.3 µg/mL (≈ 53.4 µM), respectively.
For `O=C(Cc1cccc(Cl)c1)NCc1ccc(-c2nc(C(=O)N3CCCCC3)cs2)cc1` the same measures were 155 µg/mL (≈ 341 µM), 64.3 µg/mL (≈ 142 µM) and 37.6 µg/mL (≈ 82.9 µM).
For `O=C(Cc1ccc(Cl)cc1)NCc1ccc(-c2nc(C(=O)N3CCCCC3)cs2)cc1` the same measures were 89.9 µg/mL (≈ 198 µM), 5.37 µg/mL (≈ 11.8 µM) and 11.8 µg/mL (≈ 26 µM).
Consider `O=C(Cc1ccccc1F)NCc1ccc(-c2nc(C(=O)N3CCCCC3)cs2)cc1`, for which the figures for the IC50 in experiment [1], in experiment [2] and in experiment [3] were 18.1 µg/mL (≈ 41.4 µM), more than 1000 µg/mL and 18.8 µg/mL (≈ 43 µM), respectively.
For the compound `O=C(Cc1cccc(F)c1)NCc1ccc(-c2nc(C(=O)N3CCCCC3)cs2)cc1`, the IC50 in experiment [1] came out at 4.32 µg/mL (≈ 9.87 µM); in experiment [2], 9.84 µg/mL (≈ 22.5 µM); in experiment [3], 2.02 µg/mL (≈ 4.62 µM).
For the compound `O=C(Cc1ccc(F)cc1)NCc1ccc(-c2nc(C(=O)N3CCCCC3)cs2)cc1`, the values for the IC50 in experiment [1], in experiment [2] and in experiment [3] were 114 µg/mL (≈ 260 µM), 52 µg/mL (≈ 119 µM) and 14.2 µg/mL (≈ 32.4 µM), respectively.
As for `O=C(Cc1ccc(Br)cc1)NCc1ccc(-c2nc(C(=O)N3CCCCC3)cs2)cc1`, the IC50 came out at 52 µg/mL (≈ 104 µM) in experiment [1], 45.3 µg/mL (≈ 90.8 µM) in experiment [2] and 29.5 µg/mL (≈ 59.1 µM) in experiment [3].
For the compound `COc1ccccc1CC(=O)NCc1ccc(-c2nc(C(=O)N3CCCCC3)cs2)cc1`, the IC50 in experiment [1] came to 28.1 µg/mL (≈ 62.4 µM); in experiment [2] it was 4.46 µg/mL (≈ 9.92 µM); in experiment [3], 6.83 µg/mL (≈ 15.2 µM).
For `COc1cccc(CC(=O)NCc2ccc(-c3nc(C(=O)N4CCCCC4)cs3)cc2)c1` the same measures were 41.1 µg/mL (≈ 91.4 µM), 447 µg/mL (≈ 995 µM) and 40.3 µg/mL (≈ 89.6 µM).
Turning to `COc1ccc(CC(=O)NCc2ccc(-c3nc(C(=O)N4CCCCC4)cs3)cc2)cc1`, the IC50 in experiment [1] is 1.88 µg/mL (≈ 4.18 µM); in experiment [2], more than 1000 µg/mL; in experiment [3], 21.6 µg/mL (≈ 48 µM).
Turning to `CN(Cc1cnc2nc(N)nc(N)c2n1)c1ccc(C(=O)N[C@@H](CCC(=O)O)C(=O)O)cc1` [METHOTREXATE], the IC50 in experiment [1] was 0.32 µg/mL (≈ 0.704 µM); in experiment [2], 0.23 µg/mL (≈ 0.506 µM); in experiment [3] it was 0.16 µg/mL (≈ 0.352 µM).
